Results gathered from unrelated publications.
Each line is one published result; the experiments were not run side by side.
Target: Protein kinase C theta type (PRKCQ, Homo sapiens, UniProt Q04759)

Compound | read-out | method | tested at | remaining binding [%]
C[C@@H](c1ccc(-n2cnc3c(N)ncnc32)cc1)N1CCc2nn(C)c(Cc3ccccc3)c2C1=O | binding | competition with immobilised ligand | 0.1 µM | 100
O=C(c1ccc(Nc2ncc(Cl)c(-c3cc4ccccc4s3)n2)cc1)N1CCC(N2CCCC2)CC1 | binding | competition with immobilised ligand | 1 µM | 23
CNC(=O)[C@@H]1CC[C@@H](n2c(-c3ccc4cnccc4c3)nc3ccc(C(=O)NCc4cccc(C(N)=O)c4)cc32)C1 | binding | competition with immobilised ligand | 1 µM | 63
C[C@H]1CCN(c2nccc(-c3cnn4ncccc34)n2)C1 | binding | – | 1 µM | 100
CCN1CCN(Cc2ccc(C(=O)Nc3ccc(C)c(Oc4ccc5c(c4)CC(=O)N5)c3)cc2C(F)(F)F)CC1 | binding | competition with immobilised ligand | 1 µM | 100
N[C@H]1CCN(c2nccc(-c3cnn4ncccc34)n2)C1 | binding | – | 1 µM | 74
O=C(NCCCN1CCOCC1)c1ccc(Nc2ncc(Cl)c(-c3ccc(Cl)s3)n2)cc1 | binding | competition with immobilised ligand | 1 µM | 100
FC(F)(F)Oc1cccc(-c2cnc3ccc(-c4ccncc4)nn23)c1 | cell-free assay | competition with immobilised ligand | 5 µM | 85
O=C(NC[C@@H]1[C@H]2CN(C(=O)OCc3cc(C(F)(F)F)cc(C(F)(F)F)c3)C[C@@H]12)c1ccc2[nH]nnc2c1 | cell-free assay | competition with immobilised ligand | 1 µM | 100
O=C(Nc1c[nH]nc1C(=O)NC1CCNCC1)c1cc(F)cc(F)c1 | binding | competition with immobilised ligand | 1 µM | 100
Cc1c(NC(=O)c2cc(C(N)=O)nc3cc(F)ccc23)c(C(F)(F)F)nn1Cc1ccc(C#N)cc1 | cell-free assay | competition with immobilised ligand | 1 µM | 80
c1cnn2ncc(-c3ccnc(N4CCC45COC5)n3)c2c1 | binding | – | 1 µM | 86
COc1cnc(Nc2cccc(S(N)(=O)=O)c2)nc1N1CCN(c2ccccc2)CC1 | binding | competition with immobilised ligand | 1 µM | 94
CN(C)c1nccc(-c2cnn3ncccc23)n1 | binding | – | 1 µM | 88
CN(c1ccnc(CNc2nc(Nc3ccc4c(c3)CC(=O)N4)ncc2C(F)(F)F)n1)S(C)(=O)=O | cell-free assay | competition with immobilised ligand | 1 µM | 55
CN(C)c1ncc(F)c(-c2cnn3ncccc23)n1 | binding | – | 1 µM | 100
CS(=O)(=O)N1CCCC(NC(=O)[C@H](CCC2CCCCC2)NC(=O)c2ccc(CNc3ncnc4c3nnn4-c3ccccc3)cc2)C1 (stereo partly shown) | cell-free assay | competition with immobilised ligand | 0.1 µM | 90
CN(c1nccc(-c2cnn3ncccc23)n1)C1CC1 | binding | – | 1 µM | 100
COc1ccc2c(c1)O[C@@H](c1ccc(OC)c(OC)c1)C[C@H]2NC(=O)C1(c2ccc3c(c2)OC(F)(F)O3)CC1 | cell-free assay | competition with immobilised ligand | 1 µM | 98
COc1ccnn2ncc(-c3ccnc(N(C)C)n3)c12 | binding | – | 1 µM | 81
Cc1cc(NC(=O)c2cccc(S(F)(F)(F)(F)F)c2)cc(-n2ccn3nc(-c4cccnc4)cc23)c1 | cell-free assay | competition with immobilised ligand | 1 µM | 60.3
O=C(c1ccc(Nc2ncc(Cl)c(-c3ccc(Cl)s3)n2)cc1)N1CCC(N2CCCC2)CC1 | binding | competition with immobilised ligand | 1 µM | 60
